Source: ChEMBL document CHEMBL5120908, “Diterpenoid Constituents of Psiadia punctulata and Evaluation of Their Antimicrobial Activity” (2022)
Values after ≈ are worked out from the molar mass of the structure shown. Each block holds one compound with its values, some of them ahead of it. Active and inactive are the calls of the source. The calls are words filed in the database; no cut-off is given here.

Assays:
Staphylococcus aureus [1] = assay: Antibacterial activity against Staphylococcus aureus ATCC 23235 incubated for 48 hrs by spectrophotometric analysis; assay type: functional
Streptococcus mutans [2] = assay: Antibacterial activity against Streptococcus mutans ATCC 25175 incubated for 48 hrs by spectrophotometric analysis; assay type: functional
Treponema denticola [3] = assay: Antibacterial activity against Treponema denticola ATCC 35405 incubated for 48 hrs by spectrophotometric analysis; assay type: functional
How it was run: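 Broth microdilution MIC: fractions tested at 20–200 μg/mL and pure compounds at 10–200 μg/mL, each with 0.5 × 10^5 CFU/mL inoculum. S. aureus and S. mutans grew aerobically in BHI at 37 °C for 24 h. T. denticola grew anaerobically in BHI at 37 °C for 48 h. Read by A600. MIC is the lowest concentration inhibiting visible growth. Blank and DMSO vehicle controls were included; triplicate.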

Staphylococcus aureus [4] = assay: Potentiation of antimicrobial activity against Staphylococcus aureus ATCC 23235 assessed as chlorhexidine MIC at 25 ug/ml incubated for 48 hrs by checkerboard assay; assay type: functional; details: dose 25 µg/ml
How it was run: (§1)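 Checkerboard: psiadin at 0, 25, 50, 100, 200 μg/mL crossed with chlorhexidine at 5, 2.5, 1.25, 0.6, 0.3, 0 μg/mL. Broth microdilution MIC was read as the lowest concentration with no visible growth (A600). L. plantarum grew in MRS and T. denticola in BHI, both anaerobic at 37 °C. S. aureus and S. mutans grew in aerobic BHI at 37 °C. FIC index calculated from combination versus single-agent MICs.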

Streptococcus mutans [5] = assay: Potentiation of antimicrobial activity against Streptococcus mutans ATCC 25175 assessed as chlorhexidine MIC at 25 ug/ml incubated for 48 hrs by checkerboard assay; assay type: functional; details: dose 25 µg/ml; how it was run: as §1
[6] = system: Lactiplantibacillus plantarum; assay: Potentiation of antimicrobial activity against Lactobacillus plantarum ATCC 8014 assessed as chlorhexidine MIC at 25 ug/ml incubated for 48 hrs by checkerboard assay; assay type: functional; details: dose 25 µg/ml; how it was run: as §1
Treponema denticola [7] = assay: Potentiation of antimicrobial activity against Treponema denticola ATCC 35405 assessed as chlorhexidine MIC at 25 ug/ml incubated for 48 hrs by checkerboard assay; assay type: functional; details: dose 25 µg/ml; how it was run: as §1
Staphylococcus aureus [8] = assay: Potentiation of antimicrobial activity against Staphylococcus aureus ATCC 23235 assessed as chlorhexidine MIC at 50 ug/ml incubated for 48 hrs by checkerboard assay; assay type: functional; details: dose 50 µg/ml; how it was run: as §1
Streptococcus mutans [9] = assay: Potentiation of antimicrobial activity against Streptococcus mutans ATCC 25175 assessed as chlorhexidine MIC at 50 ug/ml incubated for 48 hrs by checkerboard assay; assay type: functional; details: dose 50 µg/ml; how it was run: as §1
[10] = system: Lactiplantibacillus plantarum; assay: Potentiation of antimicrobial activity against Lactobacillus plantarum ATCC 8014 assessed as chlorhexidine MIC at 50 ug/ml incubated for 48 hrs by checkerboard assay; assay type: functional; details: dose 50 µg/ml; how it was run: as §1
Treponema denticola [11] = assay: Potentiation of antimicrobial activity against Treponema denticola ATCC 35405 assessed as chlorhexidine MIC at 50 ug/ml incubated for 48 hrs by checkerboard assay; assay type: functional; details: dose 50 µg/ml; how it was run: as §1
Staphylococcus aureus [12] = assay: Potentiation of antimicrobial activity against Staphylococcus aureus ATCC 23235 assessed as chlorhexidine MIC at 100 ug/ml incubated for 48 hrs by checkerboard assay; assay type: functional; details: dose 100 µg/ml; how it was run: as §1
Streptococcus mutans [13] = assay: Potentiation of antimicrobial activity against Streptococcus mutans ATCC 25175 assessed as chlorhexidine MIC at 100 ug/ml incubated for 48 hrs by checkerboard assay; assay type: functional; details: dose 100 µg/ml; how it was run: as §1
[14] = system: Lactiplantibacillus plantarum; assay: Potentiation of antimicrobial activity against Lactobacillus plantarum ATCC 8014 assessed as chlorhexidine MIC at 100 ug/ml incubated for 48 hrs by checkerboard assay; assay type: functional; details: dose 100 µg/ml; how it was run: as §1
Treponema denticola [15] = assay: Potentiation of antimicrobial activity against Treponema denticola ATCC 35405 assessed as chlorhexidine MIC at 100 ug/ml incubated for 48 hrs by checkerboard assay; assay type: functional; details: dose 100 µg/ml; how it was run: as §1
Staphylococcus aureus [16] = assay: Potentiation of antimicrobial activity against Staphylococcus aureus ATCC 23235 assessed as chlorhexidine MIC at 200 ug/ml incubated for 48 hrs by checkerboard assay; assay type: functional; details: dose 200 µg/ml; how it was run: as §1
Streptococcus mutans [17] = assay: Potentiation of antimicrobial activity against Streptococcus mutans ATCC 25175 assessed as chlorhexidine MIC at 200 ug/ml incubated for 48 hrs by checkerboard assay; assay type: functional; details: dose 200 µg/ml; how it was run: as §1
[18] = system: Lactiplantibacillus plantarum; assay: Potentiation of antimicrobial activity against Lactobacillus plantarum ATCC 8014 assessed as chlorhexidine MIC at 200 ug/ml incubated for 48 hrs by checkerboard assay; assay type: functional; details: dose 200 µg/ml; how it was run: as §1
Treponema denticola [19] = assay: Potentiation of antimicrobial activity against Treponema denticola ATCC 35405 assessed as chlorhexidine MIC at 200 ug/ml incubated for 48 hrs by checkerboard assay; assay type: functional; details: dose 200 µg/ml; how it was run: as §1
Staphylococcus aureus [20] = assay: Synergistic antimicrobial activity against Staphylococcus aureus ATCC 23235 assessed as fractional inhibitory concentration at 50 ug/ml incubated for 48 hrs in presence of chlorhexidine by checkerboard assay; assay type: functional; details: dose 50 µg/ml; how it was run: as §1
Staphylococcus aureus [21] = assay: Synergistic antimicrobial activity against Staphylococcus aureus ATCC 23235 assessed as fractional inhibitory concentration at 25 ug/ml incubated for 48 hrs in presence of chlorhexidine by checkerboard assay; assay type: functional; details: dose 25 µg/ml; how it was run: as §1
Streptococcus mutans [22] = assay: Antibacterial activity against Streptococcus mutans ATCC 25175 assessed as inhibition of efflux pump by measuring increase in accumulation of ethidium bromide at 25 to 50 ug/ml and measured after 60 mins by fluorescence assay; assay type: functional, organism-based; details: dose 25-50 µg/ml, DDE = dose-dependent effect
How it was run: (§2)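 EtBr accumulation in S. mutans grown overnight in BHI at 37 °C. Cells were washed twice and resuspended in PBS at OD600 0.6 with 0.4% glucose and 2 μg/mL EtBr (final). Psiadin was tested at 25 and 50 μg/mL, chlorhexidine at 0.6 μg/mL, and psiadin combined with chlorhexidine. DMSO and MeOH (0.5% each) served as negative controls. Fluorescence (ex 525/em 605 nm) was read every 60 s for 60 min at 37 °C.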

Streptococcus mutans [23] = assay: Antibacterial activity against Streptococcus mutans ATCC 25175 assessed as inhibition of efflux pump by measuring increase in accumulation of ethidium bromide at 50 ug/ml and measured after 60 mins in presence of chlorhexidine by fluorescence assay; assay type: functional, organism-based; details: dose 50.0 µg/ml; how it was run: as §2
Streptococcus mutans [24] = assay: Synergistic antimicrobial activity against Streptococcus mutans ATCC 25175 assessed as fractional inhibitory concentration incubated for 48 hrs in presence of chlorhexidine by checkerboard assay; assay type: functional; details: time 24 hrs; in the assay text read “24 hrs” for “48 hrs”; how it was run: as §1
Streptococcus mutans [25] = assay: Antibiofilm activity against Streptococcus mutans ATCC 25175 at 50 to 100 ug/ml measured after 24 hrs by crystal violet staining method; details: dose 50-100 µg/ml
Streptococcus mutans [26] = assay: Antibacterial activity against Streptococcus mutans ATCC 25175 assessed as inhibition of efflux pump by measuring […] in accumulation of ethidium bromide at 0.6 ug/ml and measured after 60 mins by fluorescence assay; assay type: functional, organism-based; details: dose 0.6 µg/ml; how it was run: as §2
Staphylococcus aureus [27] = assay: Antibacterial activity against Staphylococcus aureus ATCC 23235 incubated for 48 hrs by checkerboard assay; assay type: functional; how it was run: as §1
Streptococcus mutans [28] = assay: Antibacterial activity against Streptococcus mutans ATCC 25175 incubated for 48 hrs by checkerboard assay; assay type: functional; how it was run: as §1
[29] = system: Lactiplantibacillus plantarum; assay: Antibacterial activity against Lactobacillus plantarum ATCC 8014 incubated for 48 hrs by checkerboard assay; assay type: functional; how it was run: as §1
Treponema denticola [30] = assay: Antibacterial activity against Treponema denticola ATCC 35405 incubated for 48 hrs by checkerboard assay; assay type: functional; how it was run: as §1

MIC (Staphylococcus aureus [1]): > 250 µg/mL
MIC (Streptococcus mutans [2]): 180 µg/mL (≈ 523 µM)
MIC (Treponema denticola [3]): 200 µg/mL (≈ 581 µM)
Compound: COc1c(OC)c(O)c2c(=O)cc(-c3ccc(O)cc3)oc2c1OC [XANTHOMICROL]

MIC (Staphylococcus aureus [1]): 125 µg/mL (≈ 393 µM)
MIC (Streptococcus mutans [2]): 140 µg/mL (≈ 440 µM)
MIC (Treponema denticola [3]): 100 µg/mL (≈ 314 µM)
MIC (Staphylococcus aureus [4]): 1.25 µg/mL
MIC (Streptococcus mutans [5]): 1.25 µg/mL
MIC (Treponema denticola [7]): 2.5 µg/mL
MIC (Staphylococcus aureus [8]): 1.25 µg/mL
MIC (Streptococcus mutans [9]): 0.6 µg/mL
MIC (Treponema denticola [11]): 2.5 µg/mL
MIC (Staphylococcus aureus [12]): 0.6 µg/mL
MIC (Streptococcus mutans [13]): 0.6 µg/mL
MIC (Treponema denticola [15]): 2.5 µg/mL
MIC (Staphylococcus aureus [16]): 0.3 µg/mL
MIC (Streptococcus mutans [17]): 0.3 µg/mL
MIC (Treponema denticola [19]): 1.25 µg/mL
Compound: C=C1C[C@]23CC[C@@H]4C(CO)(CO)CC(=O)C[C@@]4(C)[C@@H]2CC[C@H]1C3
MIC [6]: 10 µg/mL
MIC [10]: 10 µg/mL
MIC [14]: 10 µg/mL
MIC [18]: 2.5 µg/mL
FIC (Staphylococcus aureus [20]): 0.9
FIC (Staphylococcus aureus [21]): 0.7
Activity (Streptococcus mutans [22]): Dde
Activity (Streptococcus mutans [23]): Active
FIC (Streptococcus mutans [24]): 0.85
Activity (Streptococcus mutans [25]): Active

MIC (Staphylococcus aureus [27]): 2.5 µg/mL
MIC (Streptococcus mutans [28]): 1.25 µg/mL
MIC (Treponema denticola [30]): 2.2 µg/mL
Compound: N=C(NCCCCCCNC(=N)NC(=N)Nc1ccc(Cl)cc1)NC(=N)Nc1ccc(Cl)cc1 [CHLORHEXIDINE]
Activity (Streptococcus mutans [26]): Active
MIC [29]: 10 µg/mL
